# High-throughput results deposited in PubChem BioAssay by several laboratories.
# WT yeast gro inh – growth inhibition of WT strain, primary screen, mitochondrial fusion inhibitor project, WT and mutant strains, chemical genetic | mitochondrial fusion phenotypic screen | inhibition, % at 10 µM | 190,000 compounds, 2.1% hits; in the data active = inhibition above about 58%; tested in S. cerevisiae
# Yeast life ext – compounds extending yeast replicative lifespan, primary screen, S. cerevisiae, OD615. S. cerevisiae growth with nicotinamide; deaD strain in restrictive glucose medium. inhibition of the nicotinamide effect, % at 10 µM. AID 775, 2007. 130,000 compounds, 0.68% hits;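 active = inhibition above a set limit, placed 3 SD over the median of all compounds, cut at about 26% in these data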;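 also: 0% = nicotinamide-treated wells and 100% = cells grown without nicotinamide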
#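 Buffer or medium: CSMM-D glucose medium, restrictive; test system: modified budding yeast, DeaD strain; compound: single dose 10 µM compound, 0.25% DMSO; schedule: culture preincubation 4 h, compound exposure 48 h, both 30 °C; detection: optical density (absorbance) at 615 nm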
# RAM network inh – inhibitors of the yeast RAM network, primary screen, dse1pr::URA3 reporter, 5-FOA selection. AID 868, 2007. S. cerevisiae dse1pr::URA3 reporter, 5-FOA growth OD615, 2 d; analog-sensitive cbk1-as2 kinase mutant strain. inhibition, % at 50 µM. 190,000 compounds, 1.8% hits;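 active = inhibition above a set limit, 3 SD over mean compound inhibition, cut at about 8.4% in these data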;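 also: 0% = DMSO-only wells with no growth and 100% = 10 µM 1-NA-PP1 full growth; inhibition rescues growth on 5-FOA so higher OD means more RAM inhibition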
# Measles CPE – compounds protecting cells from measles virus cytopathic effect, primary screen, measles RdRp inhibitor project, single point, MLSMR library, absorbance. Measles virus-infected cells, CPE protection. protection (pct of control), % at 4 µM. 140,000 compounds, 1.5% hits. AID 841, 2007; in the data active = protection mostly above about 24%, no sharp cut-off; inactive = mostly below about 26%
# Yeast growth inh – growth inhibitors of yeast BB579 in restrictive medium, primary screen, yeast lifespan-shortening project, S. cerevisiae; 140,000 compounds, 0.51% hits; inhibition, % at 10 µM; AID 804, 2007; OD615, 48 h;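 active = inhibition above a set limit, 3 SD over the mean compound inhibition, cut at about 44% in these data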
#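 test system = yeast BB579 (DeaD) | buffer or medium = restrictive CSMM-D medium | doses = single compound dose of 10 µM, 0.25% DMSO final | times = 4 h preincubation and 48 h exposure at 30 °C | technique = culture absorbance at 615 nm | benchmarks = amphotericin B 10 µg/mL, positive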
# DAT uptake mod – changed hDAT dopamine uptake under cocaine IC80, either direction, primary screen, cocaine antagonist project, cell-based, LLC-PK1 hDAT, [14C]-dopamine uptake, MLSMR; LLC-PK1 hDAT cells, [14C]-dopamine uptake with cocaine IC80; actives deviate in either direction; 110,000 compounds, 1.3% hits; B-score at 10 µM; Sodium-dependent dopamine transporter (Homo sapiens), Q01959;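 active = Z score or B-score, a plate-position-corrected score, falls beyond the plate's 99.7% confidence bounds, in either direction; inactive = both scores lie inside the 99.7% bounds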;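 also: scored against the spread of the other compound wells on the same plate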
# Target sequence (Q01959 whole entry, looked up): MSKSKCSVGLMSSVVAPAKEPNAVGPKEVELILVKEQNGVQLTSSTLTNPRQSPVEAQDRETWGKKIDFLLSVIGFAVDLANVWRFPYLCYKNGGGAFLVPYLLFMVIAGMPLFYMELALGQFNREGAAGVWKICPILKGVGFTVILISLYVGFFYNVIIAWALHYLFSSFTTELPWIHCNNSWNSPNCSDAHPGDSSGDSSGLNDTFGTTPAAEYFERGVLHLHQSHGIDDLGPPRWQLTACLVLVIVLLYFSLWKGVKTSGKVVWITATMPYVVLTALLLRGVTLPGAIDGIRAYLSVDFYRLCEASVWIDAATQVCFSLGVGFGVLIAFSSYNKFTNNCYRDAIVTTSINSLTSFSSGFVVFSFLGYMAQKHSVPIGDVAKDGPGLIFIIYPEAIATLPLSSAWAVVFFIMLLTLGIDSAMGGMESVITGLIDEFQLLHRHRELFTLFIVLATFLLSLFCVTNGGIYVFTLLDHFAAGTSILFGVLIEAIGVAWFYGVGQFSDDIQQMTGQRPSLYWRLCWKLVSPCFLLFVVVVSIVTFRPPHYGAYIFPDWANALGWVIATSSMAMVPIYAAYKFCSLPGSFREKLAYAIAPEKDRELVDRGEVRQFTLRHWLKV
# Starred values were filed as active, the others as inactive; . = no result given. Shown are actives, neighbours in structure and some others; about 6.1% of the full set was active somewhere.
SMILES,WT yeast gro inh,Yeast life ext,RAM network inh,Measles CPE,Yeast growth inh,DAT uptake mod
COc1ccc(C2=NN(C(=O)CSc3nc4ccccc4s3)C(c3ccc(F)cc3)C2)cc1 (stereo unspecified),13.6,2.0,2.8,6.5,-22.2,.
Cc1ccc(CNc2nc(N)c([N+](=O)[O-])c(Nc3ccc(F)cc3)n2)cc1,-1.4,-11.1,1.1,-0.1,-36.7,-11.2*
COc1ccc(C2C(C(C)=O)=C(O)C(=O)N2c2ccc(Br)cn2)cc1 (stereo unspecified),0.8,-7.7,0.3,3.9,-27.7,-0.628
Clc1ccc(-c2nnc(NCc3ccccc3)c3ccccc23)cc1,73.4*,3.3,-0.1,7.6,-28.1,.
O=C(NCCN1C(=O)CSC1=O)c1ccccc1,3.5,-18.0,0.9,19.0,-27.2,-0.36
CC(C)OC(=O)CSc1ncnc2c1cnn2Cc1ccccc1,0.3,-3.2,1.3,33.3*,-15.1,-0.635
CC1Cc2nc(SCC(=O)Nc3ccc(F)cc3F)n(C)c(=O)c2S1 (stereo unspecified),25.7,.,-1.3,41.2*,-7.2,-1.54
CC(C)=CCCC(C)CN1CCC(N2CCC(C(=O)N3CCOCC3)CC2)CC1 (stereo unspecified),-6.0,.,2.5,.,.,.
Nc1ccc(N2CCN(C(=O)c3ccco3)CC2)cc1,-5.1,-11.3,-0.5,59.7*,-20.2,-0.721
O=C(Cn1cnc2c(oc3ccccc32)c1=O)NCC1CCCO1 (stereo unspecified),2.7,-21.5,-1.1,27.1*,-1.5,-0.247
O=C1C2C3C=CC(C4CC34)C2C(=O)N1/N=C/c1cccs1 (stereo unspecified),14.2,12.0,0.7,4.7,-41.1,.
CN1/C(=C\C=C2/SC(=S)N(CC(=O)O)C2=O)C(C)(C)c2ccccc21,20.4,.,9.1*,.,.,.
Cc1noc(C)c1C(=O)Nc1cccnc1,-15.9,-7.3,1.2,4.0,-16.1,0.855
CCCCOC(=O)Sc1nc2ccccc2o1,2.2,-19.3,-0.8,17.2,99.6*,-0.0233
OC1CCCN(c2c3c(nc4cc(-c5cccc(Cl)c5)nn24)CCC3)C1 (stereo unspecified),67.4*,-17.8,-0.8,24.0,-25.9,1.72
COc1ccccc1C(=O)NCc1ccc(-c2nc3ccccc3s2)cc1,8.7,-3.6,9.1*,5.2,-16.6,.
COc1ccccc1N=c1oc2c(OC)cccc2cc1C(=O)NCc1ccco1,36.7,-9.3,1.1,22.9,-44.5,0.199
Cc1ccc(/C=C/C(=O)OCc2nc(N)nc(Nc3ccccc3C)n2)o1,17.8,.,0.8,.,.,.
CC(=O)c1cccc(NC(=O)NNC(=O)CCC(=O)Nc2ccc(C)c(C)c2)c1,7.4,.,3.2,.,.,.
CCN(CC)c1ccc(C(=S)NC2CCCCC2)cc1,73.4*,.,0.6,.,.,.
CC(Oc1ccc(Cl)cc1Cl)c1nc(-c2ccc(NC(=O)c3ccccn3)cc2)no1 (stereo unspecified),17.8,.,11.0*,10.3,-23.5,-0.16
COCCn1c(=O)[nH]c2cc(C(=O)NCCc3ccc(S(N)(=O)=O)cc3)ccc2c1=O,-11.3,.,1.2,.,.,.
N#Cc1c(N)nc2c(c1-c1ccccc1)CCC2,-0.8,.,1.4,.,.,.
O/N=C1/C2C3CC4C5C3C1C5C1(OCCO1)C42 (stereo unspecified),4.8,-5.7,1.8,50.8*,17.1,-0.201
CC(C)CCNC(=O)CN(CC1CCCO1)C(=O)CCC(=O)Nc1ccccn1 (stereo unspecified),70.2*,0.1,4.2,2.3,-14.9,0.398
SMILES,WT yeast gro inh,Yeast life ext,RAM network inh,Measles CPE,Yeast growth inh,DAT uptake mod
O=S(=O)(NCCc1ccncc1)c1ccc(S(=O)(=O)N2CCCCCC2)cc1,-10.3,-4.9,-0.5,5.1,15.3,0.0876
O=C(O)C1Nc2c(O)cc(Cl)c([N+](=O)[O-])c2C2C=CCC12 (stereo unspecified),12.8,.,5.6,.,.,.
CCCCc1ccc(NC(=S)NCc2ccc(OC)cc2)cc1,72.1*,.,7.1,.,.,.
CC(C)(CO)NS(=O)(=O)c1ccc2c(c1)oc(=O)c1cc(S(=O)(=O)NC(C)(C)CO)ccc12,4.5,-12.5,1.6,61.3*,-41.5,-0.402
COc1cccc(NCc2ccc([N+](=O)[O-])s2)c1,7.7,5.5,2.8,48.3*,-23.5,.
CC(=O)Nc1nc(-c2cc([N+](=O)[O-])cs2)cs1,-7.2,.,1.7,.,.,.
COc1ccccc1NC(=O)Cc1noc(CSc2cccc[n+]2[O-])n1,4.2,-14.8,2.3,1.3,95.0*,-0.27
COc1ccc(S(=O)(=O)NC(C)C(=O)Nc2ccccc2C(F)(F)F)cc1 (stereo unspecified),-0.9,-7.2,0.8,11.1,-49.1,-1.69*
CCN(CC)c1ccc(/C=N/NC(=S)NCc2ccco2)cc1,67.5*,-4.0,0.0,11.3,2.1,.
CC(=O)NC12CC3CC(C1)CC(C(=O)Nc1nccs1)(C3)C2,-10.4,-5.7,10.5*,23.3,-7.7,0.949
CC1(C)c2[nH]c3ccccc3c2C[C@H]2C(=O)N(Cc3ccccc3)C(=O)N21,.,.,.,.,.,2.84*
CC(Nc1ccc(Br)cn1)c1cc(Cl)ccc1O (stereo unspecified),72.5*,3.3,0.8,5.5,60.5*,.
COc1ccc(C2CC(c3cccs3)=NN2C(=O)CSc2nc3c(cnn3-c3ccccc3)c(=O)[nH]2)cc1 (stereo unspecified),-11.4,4.5,5.9,6.2,-31.8,1.19
CCC(C)c1ccc(NC(=O)COC(=O)c2nc3nccc(C)n3n2)cc1 (stereo unspecified),0.5,.,2.2,.,.,.
O=C(NC(=S)N1CCN(Cc2ccc3c(c2)OCO3)CC1)c1cccc(Br)c1,60.5*,11.8,-0.9,15.9,0.5,.
CCOc1nc(-c2ccccc2)ccc1-c1noc(-c2ccncc2)n1,4.7,-10.5,0.4,5.8,-15.1,-0.866
CCn1c(SCC(=O)NCc2cccs2)nnc1-c1ccco1,-13.9,-3.5,0.2,25.6*,-39.5,0.143
O=C1CSC(c2ccccc2)N1c1nnc(C23CC4CC(CC(C4)C2)C3)s1 (stereo unspecified),31.7,-8.0,3.9,5.7,-26.6,-1.26
Cc1c(C(=O)N(C)Cc2ccccc2)oc2ccc(S(=O)(=O)N3CCCC3)cc12,-8.5,-8.7,0.8,80.6*,-24.0,1.61
c1ccc(-c2nc3c(ccc4ccccc43)[nH]2)nc1,36.6,.,-0.4,12.8,71.7*,4.12*
O=S(=O)(Cc1ccccc1)NCc1cccnc1,18.9,-17.7,-0.4,3.2,44.8*,1.47
CCOc1ccc(CC(=O)N2CCN(c3ccc(N4CCOCC4)nn3)CC2)cc1OCC,0.1,-7.3,1.0,1.2,-20.4,.
